Experimental data: ChEMBL document CHEMBL1938293, “Molecular drug-organiser: synthesis, characterization and biological evaluation of penicillin V and/or nalidixic acid calixarene-based podands” (2011)
Active and inactive are the calls of the source. No cut-off for these calls is given here.

Tests used:
Staphylococcus aureus [1] = assay: Antibacterial activity against Staphylococcus aureus ATCC 25923 at 5 mg/mL after 24 hrs by disk diffusion assay; type: functional, organism-based
Procedure, shortened: (§1)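 Disk diffusion on Mueller–Hinton agar per CLSI recommendations. Sterile 6 mm cellulose disks were impregnated with 20 μL of the DMSO solution at the stated concentration. Plates were incubated at 37 °C and growth-inhibition zone diameters were read at 24 h. Disks carrying DMSO alone served as solvent control.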

Enterococcus faecalis [2] = assay: Antibacterial activity against Enterococcus faecalis ATCC 29212 at 5 mg/mL after 24 hrs by disk diffusion assay; type: functional, organism-based; procedure, shortened: as §1
Pseudomonas aeruginosa [3] = assay: Antibacterial activity against Pseudomonas aeruginosa ATCC 27853 at 5 mg/mL after 24 hrs by disk diffusion assay; type: functional, organism-based; procedure, shortened: as §1
Staphylococcus aureus [4] = assay: Antibacterial activity against Staphylococcus aureus ATCC 29213 at 5 mg/mL after 24 hrs by disk diffusion assay; type: functional, organism-based; procedure, shortened: as §1
Escherichia coli [5] = assay: Antibacterial activity against Escherichia coli ATCC 25922 at 5 mg/mL after 24 hrs by disk diffusion assay; type: functional, organism-based; procedure, shortened: as §1
Enterococcus faecalis [6] = assay: Antibacterial activity against Enterococcus faecalis ATCC 29212 at 5.8 mg/mL after 24 hrs by disk diffusion assay; type: functional, organism-based; procedure, shortened: as §1
Staphylococcus aureus [7] = assay: Antibacterial activity against Staphylococcus aureus ATCC 29213 at 5.8 mg/mL after 24 hrs by disk diffusion assay; type: functional, organism-based; procedure, shortened: as §1
Pseudomonas aeruginosa [8] = assay: Antibacterial activity against Pseudomonas aeruginosa ATCC 27853 at 2.53 mg/mL after 24 hrs by disk diffusion assay; type: functional, organism-based; procedure, shortened: as §1
Staphylococcus aureus [9] = assay: Antibacterial activity against Staphylococcus aureus ATCC 29213 at 2.53 mg/mL after 24 hrs by disk diffusion assay; type: functional, organism-based; procedure, shortened: as §1
Escherichia coli [10] = assay: Antibacterial activity against Escherichia coli ATCC 25922 at 2.53 mg/mL after 24 hrs by disk diffusion assay; type: functional, organism-based; procedure, shortened: as §1
Staphylococcus aureus [11] = assay: Antibacterial activity against Staphylococcus aureus ATCC 25923 at 5.8 mg/mL after 24 hrs by disk diffusion assay; type: functional, organism-based; procedure, shortened: as §1
Staphylococcus aureus [12] = assay: Antibacterial activity against Staphylococcus aureus ATCC 25923 at 2.53 mg/mL after 24 hrs by disk diffusion assay; type: functional, organism-based; procedure, shortened: as §1
Escherichia coli [13] = assay: Antibacterial activity against Escherichia coli ATCC 25922 at 5.8 mg/mL after 24 hrs by disk diffusion assay; type: functional, organism-based; procedure, shortened: as §1
Enterococcus faecalis [14] = assay: Antibacterial activity against Enterococcus faecalis ATCC 29212 at 2.53 mg/mL after 24 hrs by disk diffusion assay; type: functional, organism-based; procedure, shortened: as §1
Staphylococcus aureus [15] = assay: Antibacterial activity against Staphylococcus aureus ATCC 29213 at 3.25 mg/mL after 24 hrs by disk diffusion assay; type: functional, organism-based; procedure, shortened: as §1
Pseudomonas aeruginosa [16] = assay: Antibacterial activity against Pseudomonas aeruginosa ATCC 27853 at 3.25 mg/mL after 24 hrs by disk diffusion assay; type: functional, organism-based; procedure, shortened: as §1
Enterococcus faecalis [17] = assay: Antibacterial activity against Enterococcus faecalis ATCC 29212 at 3.25 mg/mL after 24 hrs by disk diffusion assay; type: functional, organism-based; procedure, shortened: as §1
Escherichia coli [18] = assay: Antibacterial activity against Escherichia coli ATCC 25922 at 3.25 mg/mL after 24 hrs by disk diffusion assay; type: functional, organism-based; procedure, shortened: as §1
Staphylococcus aureus [19] = assay: Antibacterial activity against Staphylococcus aureus ATCC 25923 at 3.25 mg/mL after 24 hrs by disk diffusion assay; type: functional, organism-based; procedure, shortened: as §1
Staphylococcus aureus [20] = assay: Antibacterial activity against Staphylococcus aureus ATCC 25923 at 2.83 mg/mL after 24 hrs by disk diffusion assay; type: functional, organism-based; procedure, shortened: as §1
Staphylococcus aureus [21] = assay: Antibacterial activity against Staphylococcus aureus ATCC 25923 at 1.25 mg/mL after 24 hrs by disk diffusion assay; type: functional, organism-based; procedure, shortened: as §1
Enterococcus faecalis [22] = assay: Antibacterial activity against Enterococcus faecalis ATCC 29212 at 1.25 mg/mL after 24 hrs by disk diffusion assay; type: functional, organism-based; procedure, shortened: as §1
Staphylococcus aureus [23] = assay: Antibacterial activity against Staphylococcus aureus ATCC 29213 at 2.83 mg/mL after 24 hrs by disk diffusion assay; type: functional, organism-based; procedure, shortened: as §1
Pseudomonas aeruginosa [24] = assay: Antibacterial activity against Pseudomonas aeruginosa ATCC 27853 at 2.83 mg/mL after 24 hrs by disk diffusion assay; type: functional, organism-based; procedure, shortened: as §1
Enterococcus faecalis [25] = assay: Antibacterial activity against Enterococcus faecalis ATCC 29212 at 2.83 mg/mL after 24 hrs by disk diffusion assay; type: functional, organism-based; procedure, shortened: as §1
Escherichia coli [26] = assay: Antibacterial activity against Escherichia coli ATCC 25922 at 2.83 mg/mL after 24 hrs by disk diffusion assay; type: functional, organism-based; procedure, shortened: as §1
Staphylococcus aureus [27] = assay: Antibacterial activity against Staphylococcus aureus ATCC 29213 at 1.25 mg/mL after 24 hrs by disk diffusion assay; type: functional, organism-based; procedure, shortened: as §1
Staphylococcus aureus [28] = assay: Antibacterial activity against Staphylococcus aureus ATCC 25923 at 1.88 mg/mL after 24 hrs by disk diffusion assay; type: functional, organism-based
Procedure, shortened: (§2)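 Disk diffusion on Mueller–Hinton agar, run per CLSI recommendations. Sterile 6 mm cellulose disks each carried 20 μL of a DMSO solution. Reference drugs were dosed to equal the maximum amount releasable from the calixarene podands. Disks with DMSO alone served as solvent controls. Plates were incubated at 37 °C, and growth-inhibition zone diameter (mm) was read at 24 h.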

Pseudomonas aeruginosa [29] = assay: Antibacterial activity against Pseudomonas aeruginosa ATCC 27853 at 1.88 mg/mL after 24 hrs by disk diffusion assay; type: functional, organism-based; procedure, shortened: as §2
Staphylococcus aureus [30] = assay: Antibacterial activity against Staphylococcus aureus ATCC 29213 at 1.88 mg/mL after 24 hrs by disk diffusion assay; type: functional, organism-based; procedure, shortened: as §2
Escherichia coli [31] = assay: Antibacterial activity against Escherichia coli ATCC 25922 at 1.88 mg/mL after 24 hrs by disk diffusion assay; type: functional, organism-based; procedure, shortened: as §2
Enterococcus faecalis [32] = assay: Antibacterial activity against Enterococcus faecalis ATCC 29212 at 1.88 mg/mL after 24 hrs by disk diffusion assay; type: functional, organism-based; procedure, shortened: as §2
Staphylococcus aureus [33] = assay: Antibacterial activity against Staphylococcus aureus ATCC 25923 at 10 mg/mL freshly prepared compound after 24 hrs by disk diffusion assay; type: functional; procedure, shortened: as §1
Staphylococcus aureus [34] = assay: Antibacterial activity against Staphylococcus aureus ATCC 25923 at 10 mg/mL after 24 hrs by disk diffusion assay; type: functional; conditions: ATCC 25923, 24 h, read-out: DIZ; procedure, shortened: as §1
Staphylococcus aureus [35] = assay: Antibacterial activity against Staphylococcus aureus ATCC 29213 at 10 mg/mL after 24 hrs by disk diffusion assay; type: functional, organism-based; procedure, shortened: as §1
Staphylococcus aureus [36] = assay: Antibacterial activity against Staphylococcus aureus ATCC 25923 at 10 mg/mL 1 month old compound stored at 4 degree C after 24 hrs by disk diffusion assay; type: functional; conditions: ATCC 25923, 24 h, read-out: DIZ
Procedure, shortened: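 Disk diffusion on Mueller–Hinton agar per CLSI recommendations. The DMSO solution had been stored 1 month at 4 °C before use and was compared with a freshly prepared solution. Sterile 6 mm cellulose disks were impregnated with 20 μL. Plates were incubated at 37 °C and inhibition zone diameter was read at 24 h.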

Enterococcus faecalis [37] = assay: Antibacterial activity against Enterococcus faecalis ATCC 29212 at 10 mg/mL after 24 hrs by disk diffusion assay; type: functional, organism-based; procedure, shortened: as §1
Escherichia coli [38] = assay: Antibacterial activity against Escherichia coli ATCC 25922 at 10 mg/mL after 24 hrs by disk diffusion assay; type: functional, organism-based; procedure, shortened: as §1

SMILES: CCn1cc(C(=O)OCCCOc2c3cc(C(C)(C)C)cc2Cc2cc(C(C)(C)C)cc(c2O)Cc2cc(C(C)(C)C)cc(c2OCCCOC(=O)c2cn(CC)c4nc(C)ccc4c2=O)Cc2cc(C(C)(C)C)cc(c2O)C3)c(=O)c2ccc(C)nc21
- Activity (Staphylococcus aureus [1]): inactive
- Activity (Enterococcus faecalis [2]): inactive
- Activity (Pseudomonas aeruginosa [3]): inactive
- Activity (Staphylococcus aureus [4]): inactive
- Activity (Escherichia coli [5]): inactive

SMILES: CC(C)(C)c1cc2c(O)c(c1)Cc1cc(C(C)(C)C)cc(c1OCCCOC(=O)[C@@H]1N3C(=O)[C@@H](NC(=O)COc4ccccc4)[C@H]3SC1(C)C)Cc1cc(C(C)(C)C)cc(c1O)Cc1cc(C(C)(C)C)cc(c1OCCCOC(=O)[C@@H]1N3C(=O)[C@@H](NC(=O)COc4ccccc4)[C@H]3SC1(C)C)C2
- Activity (Enterococcus faecalis [6]): inactive
- Activity (Staphylococcus aureus [7]): inactive
- Activity (Pseudomonas aeruginosa [8]): inactive
- Activity (Staphylococcus aureus [9]): inactive
- Activity (Escherichia coli [10]): inactive
- Activity (Staphylococcus aureus [11]): Active
- Activity (Staphylococcus aureus [12]): inactive
- Activity (Escherichia coli [13]): inactive
- Activity (Enterococcus faecalis [14]): inactive

SMILES: CC(C)(C)c1cc2c(O)c(c1)Cc1cc(C(C)(C)C)cc(c1OCCCO)Cc1cc(C(C)(C)C)cc(c1O)Cc1cc(C(C)(C)C)cc(c1OCCCO)C2
- Activity (Staphylococcus aureus [15]): inactive
- Activity (Pseudomonas aeruginosa [16]): inactive
- Activity (Enterococcus faecalis [17]): inactive
- Activity (Escherichia coli [18]): inactive
- Activity (Staphylococcus aureus [19]): inactive

SMILES: CC1(C)S[C@@H]2[C@H](NC(=O)COc3ccccc3)C(=O)N2[C@H]1C(=O)O
- Activity (Staphylococcus aureus [20]): Active
- Activity (Staphylococcus aureus [21]): Active
- Activity (Enterococcus faecalis [22]): Active
- Activity (Staphylococcus aureus [23]): Active
- Activity (Pseudomonas aeruginosa [24]): inactive
- Activity (Enterococcus faecalis [25]): inactive
- Activity (Escherichia coli [26]): inactive
- Activity (Staphylococcus aureus [27]): Active

SMILES: CCn1cc(C(=O)O)c(=O)c2ccc(C)nc21
- Activity (Staphylococcus aureus [28]): Active
- Activity (Pseudomonas aeruginosa [29]): inactive
- Activity (Staphylococcus aureus [30]): Active
- Activity (Escherichia coli [31]): Active
- Activity (Enterococcus faecalis [32]): inactive

SMILES: CCn1cc(C(=O)OCCCOc2c3cc(C(C)(C)C)cc2Cc2cc(C(C)(C)C)cc(c2O)Cc2cc(C(C)(C)C)cc(c2OCCCOC(=O)[C@@H]2N4C(=O)[C@@H](NC(=O)COc5ccccc5)[C@H]4SC2(C)C)Cc2cc(C(C)(C)C)cc(c2O)C3)c(=O)c2ccc(C)nc21
- diameter of the inhibition zone (DIZ) (Staphylococcus aureus [33]): 30 mm
- zone of inhibition at 10000 µg/mL (Staphylococcus aureus [34]): 31.5 mm
- Activity (Staphylococcus aureus [35]): inactive
- zone of inhibition at 10000 µg/mL (Staphylococcus aureus [36]): 35 mm
- Activity (Enterococcus faecalis [37]): inactive
- Activity (Escherichia coli [38]): inactive
